Shown are actives, neighbours in structure and some others; about 6.6% of the full set was active somewhere.
PostGolgi ctrl – growth inhibition of yeast control strain, primary screen, counter-screen for post-Golgi transport modulator project; actives 5% (n = 98,000); inhibition, % at 10 µM; efflux-deficient yeast background strain, growth absorbance A615, 16 h
Her2 expr inh – inhibitors of Her2 protein expression, primary screen, SKBR-3 cells, AlphaScreen, 66K library; Receptor tyrosine-protein kinase erbB-2 (Homo sapiens), P04626; SKBR-3 HER2 protein level, 18-24 h; stronger effect = lower value; HER2 level % of control, % at 10 µM; actives 0.69% (n = 65,000);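 active means HER2 level under 5% of the carrier-only control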
PostGolgi yeast – phenotypic screen on post-Golgi transport, primary screen; post-Golgi transport phenotypic cell assay; inhibition, % at 10 µM; actives 0.9% (n = 98,000); AID 739, 2007;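 further: yeast cells grown in 1536-well plates; yeast grown about 18 h at 30C before absorbance read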
tolC growth inh – growth inhibitors of E. coli tolC mutant, primary screen, strain BW25113 ΔtolC::kan, 384-well; actives 2.2% (n = 65,000); AID 573, 2007; OD615; growth inhibition, % at 10 µM (by protocol);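 active means growth inhibition at or above a cutoff equal to the mean over every tested compound plus 3 SD, cut at about 60% in these data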;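 further: growth measured after 20 h incubation at 37 °C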
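Test system: tolC-deleted E. coli BW25113 | Medium: LB with kanamycin 50 µg/mL | Compound dosing: Single concentration, 10 µM final per compound | Schedule: 37 °C, 20 h exposure | Measured by: OD at 615 nm | Evaluation: Percent growth inhibition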
Ecoli WT expand – growth inhibitors of wild-type E. coli, primary screen, strain BW25113, expanded library, OD600 | OD600 absorbance | growth inhibition, % at 100 µM | actives 0.15% (n = 98,000) | AID 710, 2007;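 active means growth inhibition above about 50% at one test dose, limit read from the data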;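 further: growth measured after 20 h incubation at 37 °C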
A number is an active result; - = inactive; . = no result given. Unless noted, no stated cut-off is given here; in the data, active means inhibition above about 30%; inactive means the rest.

SMILES	PostGolgi ctrl	Her2 expr inh	PostGolgi yeast	tolC growth inh	Ecoli WT expand
CCOC(=O)c1[nH]c(C(=O)O)c(CCC(=O)OC)c1C	-	-	-	-	-
Clc1ccsc1-c1csc(-c2cccnc2)n1	85.1	.	81.4	.	-
CC1CCN(C(=O)c2scc3c2OCCO3)CC1	-	-	-	-	-
Nc1ccc(Sc2cnn(-c3ccccc3)c(=O)c2Cl)cc1	40	.	-	.	-
CCOC(=O)C(C)Oc1ccc2c(C)cc(=O)oc2c1C(C)=O (configuration not stated)	-	-	33	-	-
O=C(COc1cccc(C(F)(F)F)c1)Nc1ccc(S(=O)(=O)N2CCCC2)cc1	-	-	-	64	-
COc1cccc(-c2cc(C(F)(F)F)nc(NCc3ccco3)n2)c1	33	-	-	-	-
c1ccc(-c2csc3nnc(SCc4ccc5c(c4)OCO5)n23)cc1	33	-	-	-	-
Cc1cc(N2CCN(c3ccccc3)CC2)nc(-c2ccccc2)n1	67	-	-	77	-
C=CCn1c(SCC(=O)O)nnc1-c1cccs1	-	.	-	.	-
COc1ccc2[nH]c(=O)c(CN(Cc3cccnc3)C(=O)Nc3ccccc3)cc2c1	93.8	-	104.6	-	-
CCCN1C(=O)C(O)(C2CC(=O)CC(C)(C)O2)c2ccccc21 (configuration not stated)	-	-	-	-	-
NC(=O)CNC1CC(=O)N(CCc2ccccc2)C1=O (configuration not stated)	-	-	-	-	-
CCc1ccc(NS(=O)(=O)c2cccs2)cc1	-	-	-	-	-
Cc1cc(NC(=O)CCN2C(=O)C3C4C=CC(C4)C3C2=O)c2ccccc2n1 (configuration not stated)	-	-	-	-	-
O=S(=O)(Nc1cccc2cccnc12)c1ccc(S(=O)(=O)N2CCCC2)cc1	-	-	-	81	-
CC(=O)c1cc2c(cc1NS(=O)(=O)c1ccc(C)cc1)OCCO2	-	-	-	-	-
C=CCOC(=O)c1cc(-c2ccc(/C=C3\C(=O)NC(=O)C(C#N)=C3C)o2)ccc1Cl	-	.	-	.	-
Cc1ccc(C)c(NC(=O)c2nnn(Cc3ccccc3C)c2N)c1	33	-	-	-	-
O=C(CN1CCN(S(=O)(=O)c2ccc(Br)cc2)CC1)Nc1ccccc1F	54	-	-	-	-
CC(C)[C@H](NC(=O)NC1CCCc2ccccc21)C(=O)O (some centres not stated)	33	-	-	-	-
COc1ccc(S(=O)(=O)N2CCCC(C(=O)O)C2)cc1 (configuration not stated)	-	-	-	-	-
O=C(COC(=O)c1cccnc1Cl)c1ccccc1	32.2	.	.	.	-
CC(Oc1ccc(Cl)cc1Cl)C(=O)NCCCN1CCOCC1 (configuration not stated)	-	-	-	-	-
Fc1ccc(/C=C2\CCCC3=C2Nc2ncnn2C3c2ccc(F)cc2)cc1 (configuration not stated)	81	.	-	.	-
SMILES	PostGolgi ctrl	Her2 expr inh	PostGolgi yeast	tolC growth inh	Ecoli WT expand
O=C1NCCCC1C(=O)N1CCN(C(c2ccccc2)c2ccccc2)CC1 (configuration not stated)	.	-	.	-	.
Cc1cc(Cl)ccc1OCc1n[nH]c(=S)n1C1CCCCC1	96.2	.	99.4	.	-
O=C(CSc1nc(Nc2ccccc2)nc(N2CCOCC2)n1)N1CCCC1	-	-	-	-	-
Cc1nc(N2CCN(c3ccccc3)CC2)nc2c1C(=O)CC(c1ccccc1)C2 (configuration not stated)	-	-	-	-	-
CC(C)CC(NC(=O)c1ccc(Cl)cc1)C(=O)OCC(=O)c1ccc2c(c1)NC(=O)CO2 (configuration not stated)	32	.	-	.	-
COc1ccc(S(=O)(=O)N2CCC(NC(=O)OCc3c(Cl)cccc3Cl)CC2)cc1	31.6	.	-	.	-
COc1ccc(-n2cnnc2SCC(=O)Nc2ccc(N3CCOCC3)cc2)cc1	-	.	-	.	-
N=c1c2c(-c3ccccc3)c(-c3ccccc3)n(Cc3ccco3)c2ncn1CCN1CCOCC1	-	-	52	-	-
COC(=O)c1nnn(-c2nonc2N)c1-c1cccs1	-	-	-	-	-
CC(C)OC(=O)CSc1nnc(-c2ccc(Cl)cc2)n1N	-	-	35	-	-
N#Cc1nc(COc2ccccc2)oc1N1CCC(Cc2ccccc2)CC1	40	-	-	-	-
O=C(NOC(=O)c1ccccc1Cl)c1cccs1	-	.	-	.	-
CCn1nc(NS(=O)(=O)c2ccccc2)c2cc3cccc(C)c3nc21	-	-	-	-	-
CCN1CCN(S(=O)(=O)c2cc(OC)ccc2OC)CC1	-	-	-	-	-
CN=C(NC#N)SCC(=O)c1ccc(Cl)cc1Cl	-	-	-	-	-
O=C(CCCn1c(=S)[nH]c2cc3c(cc2c1=O)OCO3)N1CCN(c2ncccn2)CC1	43.1	-	-	-	-
C=CCn1c2ccccc2c2nnc(SCN3C(=O)c4ccccc4C3=O)nc21	-	.	39.5	-	-
Cc1[nH]c2ccccc2c1C(=O)CSc1nc2cc(S(=O)(=O)N3CCCCC3)ccc2o1	-	-	-	-	-
Cc1[nH]n(-c2ccccc2)c(=O)c1/C=N/Nc1nncc(-c2ccccc2)n1	-	.	-	.	93
CCC(=O)Nc1c(C#N)c2nc3ccccc3nc2n1-c1ccc(C)cc1	.	-	.	-	.
O=C(NC1CCCC1)c1cccc(NC(=O)c2ccco2)c1	-	.	-	.	-
COC(=O)c1c(NC(=O)c2nc3nc(C)cc(C(F)F)n3n2)sc2c1CCC2	34	.	-	.	-
CCOC(=O)c1cc2sc(C)cc2n1C(C)C(=O)OCC (configuration not stated)	-	-	-	62	-
CCC(C)(C)n1nnnc1C(c1cc2ccc(OC)cc2[nH]c1=O)N1CCc2ccccc21 (configuration not stated)	40	-	-	-	-
CCN(CC)CCn1c2ccccc2c2nc(C)sc21	-	-	-	-	-
SMILES	PostGolgi ctrl	Her2 expr inh	PostGolgi yeast	tolC growth inh	Ecoli WT expand
Oc1ccc(N=Nc2n[nH]c(-c3ccc(Cl)cc3)n2)cc1	-	.	-	.	-
O=C(CN1CCN(S(=O)(=O)c2ccc(Br)cc2)CC1)Nc1ccc(F)cc1	-	-	-	-	-
Cc1nnc(SCc2nnc(-c3ccc(Cl)cc3)o2)n1-c1ccccc1	.	-	.	-	.
CCN(CC)c1nc2ccccc2c(N)c1-c1ccccc1	-	.	-	.	-
CCN1CC=C2C(C1)C(c1ccc(Cl)s1)C(C#N)=C(N)C2(C#N)C#N (configuration not stated)	-	-	-	-	-
COc1ccc(-n2c(NC(=O)c3ccc(Br)o3)c(C#N)c3nc4ccccc4nc32)cc1	-	.	-	.	-
O=C(CCCOc1ccc(Cl)cc1Cl)Nc1ccncc1	61.5	.	-	.	-
CC(C)Sc1nc2c(c(=O)[nH]c(=O)n2C)n1Cc1ccc(Cl)cc1	-	-	-	-	-
Cc1cc2ncn(CC(O)COc3cccc(C(=O)O)c3)c2cc1C (configuration not stated)	-	-	35.2	-	-
CN(C)c1ccc(C(=O)Nc2nnc(-c3ccc(Cl)cc3)o2)cc1	-	-	-	-	-
